This is an account of results in ChEMBL document CHEMBL1140983, “Pyrazoles and pyrazolines as neural and inducible nitric oxide synthase (nNOS and iNOS) potential inhibitors (III)” (Eur J Med Chem, 2008).

Broadly, the inhibition is the change of the read-out against control, counted positive when it falls.

Assay [1] has as its target Nitric oxide synthase 1 (Rattus norvegicus) (UniProt P29476). Description: Inhibition of nNOS in Wistar rat striata assessed as conversion of L-[3H]arginine to L-[3H]citrulline at 1 mM by liquid scintillation spectroscopy. An outline of the steps:
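Male Wistar rats (200–250 g); fresh striata homogenized in Tris buffer (pH 7.6) with protease inhibitors, spun 1000 g 5 min, supernatant used. Incubation: 25 mM Tris, 1 mM DTT, 30 µM H4-biopterin, 10 µM FAD, 0.1 mM CaCl2, 10 µM L-arginine plus 50 nM L-[3H]-arginine; started with NADPH (0.75 mM final) and compound in DMSO (1 mM final), 37 °C 30 min. Dowex-50W separation; NADPH-omitted blank subtracted; mean ± SEM, three experiments in triplicate.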

The target of assay [2] is Nitric oxide synthase, inducible (Rattus norvegicus) (UniProt Q06518). Nature of the assay: Inhibition of iNOS in LPS-induced rat lungs assessed as conversion of L-[3H]arginine to L-[3H]citrulline at 1 mM by liquid scintillation spectroscopy. The essentials:
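iNOS induced by LPS 20 mg/kg i.v. in rats; lungs taken 8 h later, homogenized in ice-cold Tris buffer (pH 7.6) with protease inhibitors, then incubated with 10 mM EDTA to remove nNOS activity. Activity read as [3H]-citrulline from L-[3H]-arginine by the striatal-assay procedure, compound at 1 mM final, 37 °C 30 min; mean ± SEM, three experiments in triplicate.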

Nitric oxide synthase 1 (Rattus norvegicus), sequence (P29476 whole entry): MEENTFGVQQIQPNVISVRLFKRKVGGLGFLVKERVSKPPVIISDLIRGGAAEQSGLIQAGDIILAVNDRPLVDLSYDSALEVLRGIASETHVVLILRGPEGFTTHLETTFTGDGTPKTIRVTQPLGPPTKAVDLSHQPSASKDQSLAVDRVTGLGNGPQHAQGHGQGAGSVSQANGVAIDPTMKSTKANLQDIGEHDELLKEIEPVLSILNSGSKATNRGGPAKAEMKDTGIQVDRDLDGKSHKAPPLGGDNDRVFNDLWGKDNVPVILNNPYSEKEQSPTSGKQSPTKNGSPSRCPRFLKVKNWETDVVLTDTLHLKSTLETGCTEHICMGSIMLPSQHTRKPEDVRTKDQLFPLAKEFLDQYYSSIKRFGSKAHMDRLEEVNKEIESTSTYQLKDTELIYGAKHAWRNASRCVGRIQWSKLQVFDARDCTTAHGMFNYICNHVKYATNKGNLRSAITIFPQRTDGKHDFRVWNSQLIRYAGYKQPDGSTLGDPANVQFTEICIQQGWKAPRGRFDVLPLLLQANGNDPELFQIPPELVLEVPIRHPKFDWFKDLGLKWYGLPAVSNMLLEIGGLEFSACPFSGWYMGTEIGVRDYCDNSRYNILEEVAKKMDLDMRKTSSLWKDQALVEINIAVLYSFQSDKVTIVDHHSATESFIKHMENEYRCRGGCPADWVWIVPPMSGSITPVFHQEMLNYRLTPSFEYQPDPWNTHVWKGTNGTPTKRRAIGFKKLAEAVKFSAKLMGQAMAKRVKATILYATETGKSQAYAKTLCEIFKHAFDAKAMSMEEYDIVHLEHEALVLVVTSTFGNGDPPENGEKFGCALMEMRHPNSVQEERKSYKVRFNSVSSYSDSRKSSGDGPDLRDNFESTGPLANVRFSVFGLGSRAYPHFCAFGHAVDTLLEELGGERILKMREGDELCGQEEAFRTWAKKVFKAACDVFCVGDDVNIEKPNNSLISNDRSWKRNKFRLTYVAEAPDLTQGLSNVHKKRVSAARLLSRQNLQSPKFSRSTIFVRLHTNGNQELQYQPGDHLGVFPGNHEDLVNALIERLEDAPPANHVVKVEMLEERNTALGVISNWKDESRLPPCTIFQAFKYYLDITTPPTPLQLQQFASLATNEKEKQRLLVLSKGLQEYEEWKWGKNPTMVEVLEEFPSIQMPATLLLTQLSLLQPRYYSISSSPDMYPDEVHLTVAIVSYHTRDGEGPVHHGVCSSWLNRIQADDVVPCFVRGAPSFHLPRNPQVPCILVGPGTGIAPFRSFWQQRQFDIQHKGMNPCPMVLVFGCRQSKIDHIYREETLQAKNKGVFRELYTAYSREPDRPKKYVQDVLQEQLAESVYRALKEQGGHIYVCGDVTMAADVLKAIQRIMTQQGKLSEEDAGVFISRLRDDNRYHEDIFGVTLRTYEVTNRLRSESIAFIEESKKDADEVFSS
Nitric oxide synthase, inducible (Rattus norvegicus), sequence (Q06518 whole entry): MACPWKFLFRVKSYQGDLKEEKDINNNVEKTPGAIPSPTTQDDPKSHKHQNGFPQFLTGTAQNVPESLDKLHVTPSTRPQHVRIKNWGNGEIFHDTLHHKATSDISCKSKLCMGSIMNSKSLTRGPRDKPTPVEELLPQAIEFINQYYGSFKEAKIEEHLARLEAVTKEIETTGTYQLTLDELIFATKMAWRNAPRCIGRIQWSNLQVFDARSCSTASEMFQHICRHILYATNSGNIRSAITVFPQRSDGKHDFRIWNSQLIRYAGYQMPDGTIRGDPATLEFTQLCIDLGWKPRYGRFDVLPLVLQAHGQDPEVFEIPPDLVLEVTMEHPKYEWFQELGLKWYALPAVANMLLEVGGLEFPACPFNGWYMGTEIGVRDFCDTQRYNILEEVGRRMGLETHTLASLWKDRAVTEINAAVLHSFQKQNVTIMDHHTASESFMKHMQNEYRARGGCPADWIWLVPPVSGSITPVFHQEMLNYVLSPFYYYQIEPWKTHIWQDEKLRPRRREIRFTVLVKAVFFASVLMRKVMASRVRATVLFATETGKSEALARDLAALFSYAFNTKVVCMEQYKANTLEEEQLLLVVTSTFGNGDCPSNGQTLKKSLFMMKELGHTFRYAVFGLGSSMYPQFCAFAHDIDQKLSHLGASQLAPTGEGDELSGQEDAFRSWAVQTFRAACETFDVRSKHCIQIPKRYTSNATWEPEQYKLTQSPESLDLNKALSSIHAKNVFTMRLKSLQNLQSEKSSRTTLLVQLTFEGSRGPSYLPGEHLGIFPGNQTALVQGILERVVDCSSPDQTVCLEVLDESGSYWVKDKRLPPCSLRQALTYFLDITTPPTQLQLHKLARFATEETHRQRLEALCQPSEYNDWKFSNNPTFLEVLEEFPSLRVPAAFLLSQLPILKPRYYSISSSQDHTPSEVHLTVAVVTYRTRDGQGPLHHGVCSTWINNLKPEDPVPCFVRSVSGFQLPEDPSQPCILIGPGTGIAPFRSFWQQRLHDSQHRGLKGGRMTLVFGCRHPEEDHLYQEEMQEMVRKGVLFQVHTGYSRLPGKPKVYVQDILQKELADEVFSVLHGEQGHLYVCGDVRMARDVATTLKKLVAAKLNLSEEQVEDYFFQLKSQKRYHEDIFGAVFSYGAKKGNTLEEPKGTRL

Regarding `CCOC(=O)C1CC(C(=O)c2cc(OC)ccc2N)=NN1C` (stereo not drawn), the figures for the inhibition in assay [1] and in assay [2] were -7.8% and 0.6%, respectively.

On to `CCOC(=O)c1cc(C(=O)c2cc(Cl)ccc2N)n[nH]1`, for which the inhibition in assay [1] came out at 40.2%; in assay [2], 12.8%.

As for `CCOC(=O)C1CC(C(=O)c2ccccc2N)=NN1CC` (stereo not drawn), the results for the inhibition in assay [1] and in assay [2] were 22.1% and -1.5%, respectively.

In the case of `CCOC(=O)c1cc(C(=O)c2cc(Cl)ccc2N)nn1Cc1ccccc1`, the inhibition in assay [1] stood at 2.7%; in assay [2], 50.4%.

In the case of `CCCCN1N=C(C(=O)c2cc(OC)ccc2N)CC1C(=O)OCC` (stereo not drawn), the figures for the inhibition in assay [1] and in assay [2] were -10% and 18.6%, respectively.

In the case of `CCOC(=O)C1CC(C(=O)c2ccccc2N)=NN1C` (stereo not drawn), the inhibition in assay [1] was -9.8%; in assay [2], 12.7%.

On to `CCOC(=O)C1CC(C(=O)c2cc(Cl)ccc2N)=NN1Cc1ccccc1` (stereo not drawn), for which the figures for the inhibition in assay [1] and in assay [2] were 18.3% and 17.3%, respectively.

As for `CCOC(=O)C1CC(C(=O)c2cc(Cl)ccc2N)=NN1` (stereo not drawn), the inhibition was determined as 32.1% in assay [1] and 19.1% in assay [2].

Turning to `CCOC(=O)C1CC(C(=O)c2ccccc2N)=NN1Cc1ccccc1` (stereo not drawn), the inhibition in assay [1] amounted to 28.4%; in assay [2] it was 9.4%.

With `CCOC(=O)c1cc(C(=O)c2ccccc2N)nn1CC`, the inhibition amounted to 39.5% in assay [1] and 12.5% in assay [2].

With `CCOC(=O)c1cc(C(=O)c2cc(Cl)ccc2N)nn1C`, the inhibition in assay [1] worked out at 14.5%; in assay [2], 7.3%.

For the molecule `CCOC(=O)c1cc(C(=O)c2ccccc2N)nn1Cc1ccccc1`, the results for the inhibition in assay [1] and in assay [2] were 21.9% and 13.5%, respectively.

Turning to `CCOC(=O)C1CC(C(=O)c2cc(Cl)ccc2N)=NN1CC` (stereo not drawn), the inhibition was found to be 41.5% in assay [1] and 14.7% in assay [2].

For the molecule `CCCCN1N=C(C(=O)c2ccccc2N)CC1C(=O)OCC` (stereo not drawn), the values for the inhibition in assay [1] and in assay [2] were 29.6% and 12.2%, respectively.

On to `CCCCn1nc(C(=O)c2cc(OC)ccc2N)cc1C(=O)OCC`, for which the inhibition in assay [1] turned out to be 26.2%; in assay [2], 20.5%.

For the molecule `CCOC(=O)C1CC(C(=O)c2cc(Cl)ccc2N)=NN1C` (stereo not drawn), the inhibition in assay [1] stood at 1.3%; in assay [2] it was 22.9%.

As for `CCOC(=O)c1cc(C(=O)c2cc(OC)ccc2N)nn1Cc1ccccc1`, the inhibition in assay [1] was 19.4%; in assay [2], 30.5%.

With `CCOC(=O)c1cc(C(=O)c2cc(OC)ccc2N)nn1CC`, the inhibition in assay [1] came to 20.3%; in assay [2], 24.6%.

For the molecule `CCOC(=O)C1CC(C(=O)c2cc(OC)ccc2N)=NN1CC` (stereo not drawn), the inhibition was 1.7% in assay [1] and 17.1% in assay [2].

On to `CCOC(=O)C1CC(C(=O)c2cc(OC)ccc2N)=NN1Cc1ccccc1` (stereo not drawn), for which the inhibition in assay [1] came out at 9.3%; in assay [2], 10.5%.

For the molecule `CCCCN1N=C(C(=O)c2cc(Cl)ccc2N)CC1C(=O)OCC` (stereo not drawn), the results for the inhibition in assay [1] and in assay [2] were 38.5% and 10.5%, respectively.

For `CCOC(=O)c1cc(C(=O)c2cc(Cl)ccc2N)nn1CC`, the inhibition in assay [1] is 35.5%; in assay [2], 27.5%.

In the case of `CCCCn1nc(C(=O)c2ccccc2N)cc1C(=O)OCC`, the inhibition in assay [1] amounted to 21.9%; in assay [2], 5.4%.

`CCCCn1nc(C(=O)c2cc(Cl)ccc2N)cc1C(=O)OCC`: the inhibition was found to be 7.8% in assay [1] and 18.7% in assay [2].
